Bioassay records: PubChem, several laboratories
This is a sample that favours compounds with a hit; in the whole collection about 4.1% have one here.
KCC2 mod: modulators of human KCC2 chloride dependent transport; Q9H2X9; KCC2 cells, thallium flux FluoZin-2 fluorescence; B-score of Tl+ flux slope (higher = more flux/activation; lower = inhibition) at 10 µM; 190,000 tested, 2.2% active; AID 1456;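 active means thallium flux slope and its plate-corrected score both differing from the plate sample mean at a set confidence after two filtering rounds, in either direction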;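 further: slope of fluorescence scaled to starting intensity during 10 to 20 s after thallium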
KCNQ1 pot: potentiates or activates the human KCNQ1 potassium channel | P51787 | CHO-K1 KCNQ1, thallium flux FluxOR fluorescence; stronger effect = higher value | B-score at 10 µM | 310,000 tested, 0.35% active | AID 2648;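 active means fluorescence ratio B-score, a plate-corrected score, at least three library SD, with initial intensity B-score within 5 SD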
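Material: CHO-K1 cells stably expressing KCNQ1. Medium: assay buffer for compound exposure, DMSO matched across wells. Reagent: K+/Tl+ depolarizing stimulus. Compound dosing: single-concentration screen. Times: 37 °C overnight plating, 90-min dark dye load, 20-min compound pretreatment. Technique: FluxOR Tl+ flux fluorescence.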
hERG rescue: shields human hERG channel from block by proarrhythmic agents; activation (rescue from dofetilide block), less the hit threshold, % at 10 µM; Q12809; CHO-hERG, FluxOR thallium flux, dofetilide IC70 present; AID 1511; 310,000 tested, 0.51% active;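 active means activation above the mean of controls blocked by dofetilide plus 5 SD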;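 further: thallium influx through hERG after potassium depolarization seen as dye fluorescence rise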
KCNK3 block: human KCNK3 channel inhibition, primary screen | B-score at 10 µM | 340,000 tested, 0.84% active | O14649 | CHO-KCNK3 thallium flux, FluxOR fluorescence; stronger effect = lower value;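 active means B-score under library mean minus 4 SD, starting fluorescence ratio at most library mean plus 5 SD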;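 further: more negative B-score means stronger inhibition of thallium flux through KCNK3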
KCNK9 block: human KCNK9 channel inhibition. HEK293 KCNK9, FluxOR thallium flux fluorescence; stronger effect = lower value. AID 488922. B-score at 10 µM. 310,000 tested, 1.2% active;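 active means ratio B-score over 3 SD below the library mean, with starting fluorescence within 5 SD of its mean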;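 further: negative B-score means less thallium flux so channel inhibition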
KCNQ1 block: blocks the human KCNQ1 potassium channel. CHO-K1 KCNQ1, FluxOR thallium flux fluorescence; stronger effect = higher value. P51787. 310,000 tested, 1.3% active. B-score at 10 µM;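 active means compounds whose thallium flux B-score, printed positive for inhibition, exceeds three library SD while starting fluorescence stays within three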;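 further: channel opened by potassium depolarization with thallium stimulus after 20 min compound exposure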
KCNK9 block conf: confirmation of human KCNK9 potassium channel inhibitors. inhibition, % at 10 µM. AID 492992. 4,900 tested, 43% active. HEK293 KCNK9 cells, FluxOR thallium flux fluorescence. shares compounds with KCNK9 block;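 active means thallium signal inhibited by more than 5 SD of the compound-free buffer control wells, on both duplicate plates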;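 further: 0% = assay buffer control wells without compound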
Kir2-1 spec: mouse Kir2.1 off-target activity of KCNK9 modulators; shares compounds with KCNK9 block; Kir2.1 cells, FluxOR thallium flux fluorescence; inhibition, % at 10 µM; 4,900 tested, 4% active; AID 492993;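 active means thallium signal drop more than 5 SD beyond the mean of the no-compound control wells, seen in both duplicate plates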;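 further: signal is fluorescence rise after thallium addition divided by baseline fluorescence; plate controls were assay buffer only for no effect and full block by chlorpromazine control for full effect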
HEK293 Tl ctr: non-induced cell nonspecific activity of KCNK9 modulators; shares compounds with KCNK9 block; AID 492997; non-induced KCNK9-HEK293, FluxOR thallium flux; 4,900 tested, 40% active; inhibition, % at 10 µM;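 active means thallium signal drop beyond 5 SD of the untreated control mean, on both duplicate plates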;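 further: plate controls were buffer only IC0 wells for no effect and SID17386958 at its maximal inhibitory level for full effect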
Active calls of the source: *; i = inactive; x = no result given.

SMILES	KCC2 mod	KCNQ1 pot	hERG rescue	KCNK3 block	KCNK9 block	KCNQ1 block	KCNK9 block conf	Kir2-1 spec	HEK293 Tl ctr
COc1cccc(-c2noc(CCC(=O)N3CCN(c4cc(C)ccc4C)CC3)n2)c1	x	x	x	i	x	x	x	x	x
O=C(Nc1ccc(Br)cc1)NC1CCCCCCC1	x	i	-11	i	i	i	x	x	x
CC(C)CCN1C(=O)C2(OCCCO2)c2cc(Cl)ccc21	x	i	-7	i	i	i	x	x	x
O=C(Cn1cnc2c(OCc3ccccc3)ncnc21)NCc1ccccn1	x	x	x	i	x	x	x	x	x
COCCn1cnnc1SCC(=O)Nc1cc(OC)c([N+](=O)[O-])cc1C	0.14	i	-8	i	i	i	x	x	x
CC(C)(C)OC(=O)N1CCC(C(=O)Nc2ccc(C(=O)NC3CC3)cc2)CC1	x	x	x	i	x	x	x	x	x
CCCCn1c(N)c(N(CCC(C)C)C(=O)CSc2nc3ccccc3n2C)c(=O)[nH]c1=O	x	x	x	i	x	x	x	x	x
COc1cccc(C(=O)CC(=O)C(=O)Nc2cc(Cl)c(OC)cc2OC)c1	0.79	i	-6	i	i	i	x	x	x
COc1cccc(C(c2cccc(OC)c2)c2ccccc2C(=O)O)c1	x	x	x	i	x	x	x	x	x
COc1ccc(C(=O)c2coc3ccc(O)c(CN4CCCCC4)c23)cc1	-0.57	i	-11	i	i	i	i	i	i
CCN(CC)CCn1c(SCC(=O)Nc2cccc(OC)c2)nc2c(sc3ccccc32)c1=O	-0.039	i	-21	i	-12*	i	48%*	i	32%*
Cc1ccc(NCC(=O)Nc2ccc(Br)cc2)cc1C	x	i	-5	i	i	i	x	x	x
CC(C)(C)OC(=O)N(CCc1ccccc1)Cc1ccc(OCc2cccc(NC(=O)C3CCC3)c2)cc1	x	x	x	i	x	x	x	x	x
COc1ccc(C(=O)/C=C/c2ccc(OC)c(COc3ccccc3F)c2)cc1	1.4	i	-9	i	-16*	i	70%*	i	31%*
O=C(NC(c1ccccc1)c1c(O)ccc2ccccc12)c1ccccc1Cl (stereo not drawn)	-0.021	i	-7	-9.4*	-10*	i	i	i	44%*
CN(CC(=O)NC(=O)NCc1ccccc1)Cc1cccc(Cl)c1Cl	-1.5	i	0	i	i	i	i	i	22%*
C/C(=N\NC(=O)c1c(Br)c(C)nn1C)c1cccc(NC(=O)c2ccccc2C)c1	-2.8	i	-9	i	i	i	x	x	x
COc1cccc(/C(C#N)=C/c2c(-c3ccc(Cl)cc3)nc3c(C)cccn23)c1	-0.12	i	-6	i	-8.9*	8*	58%*	i	38%*
O=C(NC1CCCc2ccccc21)C(Cc1ccccc1)NS(=O)(=O)c1cccs1 (stereo not drawn)	-0.7	i	-9	i	i	i	x	x	x
O=C(NCC(c1ccco1)N1CCc2ccccc21)C(=O)Nc1ccc(F)cc1F (stereo not drawn)	x	i	-8	i	-14*	i	32%*	i	27%*
COc1cc(OC)c(C(=O)OCC(=O)N2CCN(S(=O)(=O)c3ccc(C)cc3C)CC2)cc1OC	x	x	x	i	x	x	x	x	x
COc1ccc(NC(=O)O/N=C2/CCCc3ccc(OC)cc32)cc1	-1.2	i	-11	i	-12*	i	66%*	34%*	26%*
Cc1ccsc1C(=O)C1CCCN(Cc2cc(F)ccc2-n2cccn2)C1 (stereo not drawn)	x	i	-11	i	i	i	i	i	i
COc1cc(N(C)C)ccc1C=c1c2ccccc2n2c1cc(-c1ccccc1)[n+]2C	x	x	x	i	x	x	x	x	x
O=C(C(Sc1ccccc1)c1ccccc1)N1CCN(c2ccccc2)CC1 (stereo not drawn)	-1.8	i	-4	i	i	i	x	x	x
SMILES	KCC2 mod	KCNQ1 pot	hERG rescue	KCNK3 block	KCNK9 block	KCNQ1 block	KCNK9 block conf	Kir2-1 spec	HEK293 Tl ctr
CCCCC(=O)Nc1ccc(F)c(Cl)c1	x	i	-13	i	i	i	x	x	x
COc1ccc(NC(=O)c2oc3ccccc3c2NC(=O)C(C)(C)C)cc1	x	i	-9	i	i	i	x	x	x
O=C(N/N=C/c1ccc(N2CCOCC2)cc1)C1COc2ccccc2O1 (stereo not drawn)	0.012	i	-18	i	i	i	x	x	x
CN(C[C@H](Cc1ccccc1)N(C[C@@H](Cc1cccc2ccccc12)N(CCc1ccccc1)N=O)N=O)N=O	-0.99	i	-5	i	-8.5*	i	i	i	38%*
O=C(COc1cccc2cccnc12)N/N=C/c1ccccc1O	-0.29	i	-15	i	i	i	x	x	x
O=S(=O)(c1ccc(F)cc1)N1CCN(CCc2ccccc2)CC1	x	i	-6	i	i	i	i	i	i
CCOC(=O)/C(=C/c1c2ccccc2cc2ccccc12)NC(=O)c1ccccc1	x	i	-7	-11*	-16*	i	58%*	i	39%*
C[C@H](CO)N1C[C@H](C)[C@@H](CN(C)S(C)(=O)=O)Oc2ccc(NS(=O)(=O)c3cn(C)cn3)cc2C1=O	x	x	x	i	x	x	x	x	x
CCOC(=O)C1=C(CSc2nc(-c3ccccc3)ccc2C#N)OC(N)=C(C#N)C1c1cccnc1 (stereo not drawn)	0.0099	i	-11	-17*	-18*	i	68%*	i	40%*
COc1cc(C)c(NC(=O)C2CCN(S(=O)(=O)c3cccs3)CC2)cc1OC	x	x	x	i	x	x	x	x	x
O=C(Nc1cccc(F)c1)C1CCN(C(=O)c2ccc(Br)cc2)CC1	x	i	-14	i	i	i	i	i	i
O=C(COC(=O)c1oc2ccccc2c1CSc1ccc(Cl)cc1)NC1CCCC1	-0.00045	i	-6	i	-8.1*	10*	32%*	36%*	50%*
CSc1ccc(S(=O)(=O)Nc2ccc(S(=O)(=O)Nc3ccc(C)cc3)cc2)cc1	x	i	-10	i	i	i	x	x	x
